From PubChem
5HT1E antag = blocks the human 5-HT1E serotonin receptor; P28566; AID 571; hit rate 0.99% among 65,000; inhibition, % at 6 µM; CHO 5-HT1E Ga15 NFAT-bla reporter, FRET, antagonist;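 active = inhibition above a set limit, the mean inhibition across every tested compound plus 3 SD, cut at about 29% in these data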;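 also: signal is the 460 over 535 nm emission ratio of beta-lactamase substrate; 0% = agonist plus DMSO wells and 100% = wells without agonist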
S1P3 agonist = agonists of human S1P3 receptor; hit rate 0.1% among 60,000; S1P3 NFAT-BLA reporter cells, agonism, FRET ratio; relative to 1 µM S1P, basal subtracted; AID 373; Q99500; activation, % at 4.5 µM;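 active = activation above the screen-wide mean plus 3 SD, cut at about 4.5% in these data, passing the limit was not always enough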
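Material: Human S1P3 NFAT-BLA reporter CHO cells | Incubation: Overnight plating, 4 h compound 37 °C, 2 h substrate RT | Signal: FRET β-lactamase substrate fluorescence, excitation 405 nm, 460/535 nm emission ratio, background-subtracted | Compound: 4.5 µM final, single dose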
S1P1 ag pot = agonists and agonism potentiators of human S1P1 receptor. P21453. S1P1 CRE-bla cells, forskolin, beta-lactamase FRET, potentiator mode; S1P1 agonist co-added at EC20, 2 nM; 100% = saturating reference agonist, 0% = basal. activation, % at 9.5 µM. hit rate 0.57% among 56,000;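 active = activation above a cutoff set at the mean activation of all tested compounds plus 3 SD, cut at about 54% in these data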;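 also: forskolin at 4 µM as EC80 and the EC20 agonist is SEW2871; 100% = SEW2871 at its EC100 plus forskolin at EC80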
Target sequence (P21453 whole entry, looked up): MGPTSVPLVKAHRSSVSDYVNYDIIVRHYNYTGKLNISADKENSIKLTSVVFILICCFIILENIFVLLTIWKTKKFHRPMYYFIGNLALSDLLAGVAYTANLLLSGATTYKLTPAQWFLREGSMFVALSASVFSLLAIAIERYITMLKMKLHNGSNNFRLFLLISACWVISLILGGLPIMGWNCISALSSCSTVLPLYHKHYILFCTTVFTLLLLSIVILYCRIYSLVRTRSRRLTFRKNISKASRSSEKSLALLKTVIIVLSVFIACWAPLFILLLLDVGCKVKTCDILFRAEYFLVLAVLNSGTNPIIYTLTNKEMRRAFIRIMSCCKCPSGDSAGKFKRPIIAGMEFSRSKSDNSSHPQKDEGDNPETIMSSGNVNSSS
5HT1a ag = activates the human 5-HT1a serotonin receptor | CHO 5-HT1a Ga15 NFAT-bla reporter, FRET ratio; 0% basal, 100% maximal reference agonist | activation, % at 10 µM | hit rate 0.56% among 65,000;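 active = activation above the screen-wide mean activation plus 3 SD, cut at about 19% in these data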;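 also: 0% = DMSO wells and 100% = 5-CT at EC100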
5-HT1A blocker = antagonists of human 5-HT1a serotonin receptor. P08908. CHO 5-HT1a Ga15 NFAT-bla reporter, antagonist mode. inhibition, % at 10 µM. hit rate 0.68% among 62,000;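 active = inhibition above the mean of all tested compounds plus 3 SD, cut at about 43% in these data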;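 also: receptor stimulated by 5-CT agonist at 100 nM near EC80; beta-lactamase reporter measured by ratiometric fluorescence of a cleavable substrate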
5HT1E ag = 5-HT1E (human) receptor agonism; AID 574; activation, % at 6 µM; CHO 5-HT1E Ga15 NFAT-bla reporter, FRET; 0% DMSO wells, 100% control agonist wells; hit rate 0.69% among 65,000;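 active = activation above a set limit, the screen-wide mean activation plus 3 SD, cut at about 8.5% in these data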;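 also: 100% = positive control agonist at 1 µM giving full maximal response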
* hit, by the source's call; / = no result shown. A selection: hits, their analogues and other compounds. The true share with any hit is near 2.9%.

SMILES	5HT1E antag	S1P3 agonist	S1P1 ag pot	5HT1a ag	5-HT1A blocker	5HT1E ag
C=CCn1c(O)c(CN2CCOCC2)c(C)c(C#N)c1=O	5	0	-14	-4	4	0
CCCNC(=O)c1c(N)n(-c2cc(OC)cc(OC)c2)c2nc3ccccc3nc12	-15	2	-80	30*	-45	12*
Cc1ccc(NC(=O)CCNS(=O)(=O)c2ccc3c(c2)oc(=O)n3C)cc1	-8	0	-4	-1	-11	32*
O=c1c2c3n(c(=O)nc2[nH]n1-c1ccccc1)CCCCC3	-9	0	-5	-1	2	1
CCN1C(=O)c2cccc3c(NC(=O)c4ccc(S(=O)(=O)N(C)C)cc4)ccc1c23	2	-1	/	88*	-6	0
Clc1ccccc1C1=Nn2c(nnc2-c2ccncc2)SC1	20	-1	75*	-3	34	0
O=C(Nc1ccc2oc(-c3ccccc3Cl)nc2c1)c1cncc(Br)c1	2	0	-16	64*	-8	0
CNc1nc(C)c(C#N)c(-c2ccccc2)c1C(C)=O	28	1	-14	0	2	18*
COC(=O)c1sccc1NC(=O)Cn1cnc2c1c(=O)n(C)c(=O)n2C	0	-1	/	0	11	-1
CCn1nnc(-c2ccccc2NC(=O)c2cc(OC)c(OC)c(OC)c2)n1	31*	0	-47	1	3	1
OCCCc1nc2n(n1)C(c1cccs1)C=C(c1ccccc1)N2 (stereo unspecified)	17	2	-1	2	7	2
CCCOc1ccccc1C1CC(=O)NC2=C1C(=O)CCC2 (stereo unspecified)	13	0	-20	-3	12	0
O=c1c2ccccc2nc(-c2ccco2)n1Cc1ccccc1	-2	/	/	1	3	0
Cc1noc(C)c1C(=O)OCC(=O)c1c(N)n(CC(C)C)c(=O)n(C)c1=O	-1	-1	5	-1	0	-1
O=C(O)CCC(=O)N1CCN(c2ccccn2)CC1	-2	-1	-16	0	4	0
CCOC(=O)C(C)Oc1cccc2c(=O)n(CC(=O)NCc3ccco3)ccc12 (stereo unspecified)	38*	-2	34	-4	14	0
CC1CCN(c2ccc(C(=O)NCc3cccs3)cn2)CC1	13	-1	17	-3	21	-1
Fc1ccccc1COc1cccc(/C=N/n2cnnc2)c1	-4	0	15	-4	0	-2
Cc1nc(SCC#N)c2c(C)c(C)sc2n1	35*	0	-43	1	19	2
COc1ccc(CCN2CC(C#N)=C3c4cc(OC)c(OC)cc4CCN3C2)cc1OC	38*	-1	-10	2	11	2
Cc1ccc(N2C(=O)C3ON(c4ccccc4)C(c4ccncc4)C3C2=O)c(C)c1 (stereo unspecified)	3	-4	-4	3	/	-1
CCCCn1c(=N)n(CC(O)COc2cccc(C)c2)c2ccccc21 (stereo unspecified)	0	-1	-30	-1	43*	0
Clc1ccc(OCCN2CCN(c3ncnc4sccc34)CC2)cc1	8	-2	115*	0	17	0
CCN(CC)CCCN1C(=O)c2oc3ccccc3c(=O)c2C1c1cc(OC)ccc1OC (stereo unspecified)	3	-1	-10	-1	-18	0
CCC(NC(=O)Nc1nnc(C(F)(F)F)s1)(C(F)(F)F)C(F)(F)F	66*	-10	112*	-1	/	-1
SMILES	5HT1E antag	S1P3 agonist	S1P1 ag pot	5HT1a ag	5-HT1A blocker	5HT1E ag
CCN(CC)c1ccc(-c2nn3c(-c4ccccc4OC)nnc3s2)cc1	67*	-1	-90	1	70*	1
Cc1ccc(C2C3=C(CC(C)(C)CC3=O)N(CCN3CCOCC3)C3=C2C(=O)CC(C)(C)C3)cc1	0	1	-61	14	2	4
Cc1ccc(S(=O)(=O)NCC(c2ccccc2)N2CCN(CCC#N)CC2)cc1 (stereo unspecified)	-8	-1	/	0	-9	1
COc1cc(C2C(C#N)=C(N)Oc3cc(N(C)C)ccc32)cc2c1OCO2 (stereo unspecified)	43*	-2	9	-2	4	0
N#Cc1c(N)nc(-c2ccccc2)nc1-c1ccccc1	30*	0	-16	-1	23	0
O=C(NCCOC(=O)c1ccncc1)c1ccccc1	5	0	-27	-2	-8	0
CCCNC(=O)c1ccc2c(c1)ncn2-c1ccccc1OC	1	0	-29	-3	17	1
N#Cc1nc(COc2ccc(Cl)cc2Cl)oc1N1CCOCC1	2	0	-3	0	4	0
Cc1cc(C)n2c(SCC(=O)N3CCN(S(=O)(=O)c4ccc(Cl)cc4)CC3)nnc2n1	-3	5	-40	2	12	3
CC(C)c1nnc(NC(=O)Cn2nc(-c3ccc4c(c3)OCCO4)ccc2=O)s1	0	1	8	-2	-1	14*
Cc1cccn2c(=O)c3cc(C(=O)N4c5ccccc5CC4C)n(C)c3nc12 (stereo unspecified)	5	1	-33	-1	1	0
Cc1cc(-n2c(=O)c(C#N)cc3c(=O)n4ccccc4nc32)no1	-39	11*	-124	72*	-114	19*
O=S(=O)(Nc1nccs1)c1ccc(NS(=O)(=O)c2cccs2)cc1	9	-1	5	2	-4	-1
Cc1cccc(-c2nnc3n2N=C(c2ccccc2Br)CS3)c1	31*	-1	33	-5	16	2
C/C(N)=C(/C#N)C(=O)CSc1nnc(SCc2ccc(Cl)cc2)s1	-3	0	60*	-2	-10	0
CCOC(=O)c1cc2sccc2n1CC(=O)N1CCc2ccccc21	44*	/	/	-1	25	1
CCn1cnc2sc(C(=O)N(Cc3ccc(N(C)C)cc3)Cc3ccco3)c(C)c2c1=O	40*	-1	-27	2	-6	0
O=C(Nc1ccc(Oc2ccccc2)cc1)c1cnc2n(c1=O)CCS2	11	-1	94*	2	-3	0
Cn1c(N2CCN(C(=O)NCc3ccccc3)CC2)nc2ccccc21	-2	0	3	0	-11	0
CC(=O)Nc1nc(C)nc(-c2ccccc2)c1C(C)=O	15	0	-27	-2	-3	0
CCN(C(=O)CN1CCN(c2ccc(OC)cc2)CC1)c1c(N)n(Cc2ccccc2)c(=O)[nH]c1=O	-3	1	-13	-4	-6	0
CC1=C(C(=O)OC2CCCCCCC2)C(c2ccc(O)cc2)NC(=O)N1 (stereo unspecified)	29*	-1	22	-3	26	0
CCn1c(C)nc2cc(C(=O)OCCC(F)(F)F)ccc21	0	-1	-13	26*	6	-1
